ChEMBL document CHEMBL5724801, “EUbOPEN Chemogenomics Library - Multiplex” (2024)
Several values for one entry are separate records, joined by “and”; a condition that tells them apart may be missing. Identical values can stand only once.

Test system: Fibroblast
Experiment: Multiplex assay against human fibroblast
Type: toxicity, cell-based
Summary of the method: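 Live cells were stained at seeding with Hoechst33342, BioTracker Green Microtubule Cytoskeleton Dye, MitoTracker Red and Annexin V Alexa Fluor 680. Following compound addition, they were imaged on a CQ1 microscope at 37°C and 5% CO2 and gated by CellPathfinder machine learning into Hoechst high-intensity objects or normal cells, with normal cells split into healthy, pyknosed or fragmented nuclei and pyknosed cells into mitotic or apoptotic. Tubulin, mitochondrial-mass and membrane-permeability phenotypes are per cents of healthy-nucleus cells.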

[1] = 12 h, 1 µM, compound concentration 1 uM
[2] = 12 h, 10 µM, compound concentration 10 uM
[3] = 24 h, 1 µM, compound concentration 1 uM
[4] = 24 h, 10 µM, compound concentration 10 uM
[5] = 48 h, 1 µM, compound concentration 1 uM
[6] = 48 h, 10 µM, compound concentration 10 uM

## CC(C)CNc1nc(N2CCN(CC3CCCOC3)CC2)ncc1C(=O)NCc1ccccc1 (centres undefined)
[1]
  Population Apoptotic (%): 34% and 80.22%
  Population Fragmented Nuclei (%): 39.83% and 19.74%
  Population Healthy Nuclei (%): 17.8% and 20.39%
  Population Hoechst High Intensity Objects (%): 0%
  Population Membrane Permeable-Phenotype (%): 9.52% and 19.35%
  Population Mitochondria Different-Phenotype (%): 9.52% and 6.45%
  Population Normal (%): 100%
  Population Pyknosed Nuclei (%): 42.37% and 59.87%
  Total Cell Count: 118 and 152
[2]
  Population Apoptotic (%): 39.68% and 87.25%
  Population Fragmented Nuclei (%): 33.58% and 21.43%
  Population Healthy Nuclei (%): 19.4% and 12.34%
  Population Hoechst High Intensity Objects (%): 0%
  Population Mitochondria Different-Phenotype (%): 57.69% and 63.16%
  Population Normal (%): 100%
  Population Pyknosed Nuclei (%): 47.01% and 66.23%
  Population Tubulin-Different-Phenotype (%): 57.69% and 94.74%
  Total Cell Count: 134 and 154
[3]
  Population Apoptotic (%): 32.61% and 81.58%
  Population Healthy Nuclei (%): 30.28% and 37.59%
  Population Hoechst High Intensity Objects (%): 0%
  Population Membrane Permeable-Phenotype (%): 9.09% and 24.53%
  Population Mitochondria Different-Phenotype (%): 24.24% and 15.09%
  Population Normal (%): 100%
  Population Pyknosed Nuclei (%): 42.2% and 53.9%
  Population Tubulin-Different-Phenotype (%): 39.39% and 67.92%
  Total Cell Count: 109 and 141
[4]
  Population Apoptotic (%): 59.65% and 72.31%
  Population Fragmented Nuclei (%): 28.46% and 10.32%
  Population Healthy Nuclei (%): 27.69% and 47.74%
  Population Hoechst High Intensity Objects (%): 0%
  Population Mitochondria Different-Phenotype (%): 58.33% and 47.3%
  Population Mitotic Cells (%): 40.35% and 27.69%
  Population Normal (%): 100%
  Population Pyknosed Nuclei (%): 43.85% and 41.94%
  Population Tubulin-Different-Phenotype (%): 66.67% and 87.84%
  Total Cell Count: 130 and 155
[5]
  Population Apoptotic (%): 33.33% and 68.42%
  Population Fragmented Nuclei (%): 15.25% and 14.4%
  Population Healthy Nuclei (%): 64.41% and 70.4%
  Population Hoechst High Intensity Objects (%): 0%
  Population Membrane Permeable-Phenotype (%): 13.16% and 19.32%
  Population Mitochondria Different-Phenotype (%): 36.84% and 19.32%
  Population Mitotic Cells (%): 66.67% and 31.58%
  Population Normal (%): 100%
  Population Pyknosed Nuclei (%): 20.34% and 15.2%
  Population Tubulin-Different-Phenotype (%): 35.53% and 67.05%
  Total Cell Count: 118 and 125
[6]
  Population Apoptotic (%): 52.78% and 75%
  Population Fragmented Nuclei (%): 19.46% and 17.61%
  Population Healthy Nuclei (%): 56.38% and 72.33%
  Population Hoechst High Intensity Objects (%): 0%
  Population Mitochondria Different-Phenotype (%): 60.71% and 47.83%
  Population Mitotic Cells (%): 47.22% and 25%
  Population Normal (%): 100%
  Population Pyknosed Nuclei (%): 24.16% and 10.06%
  Population Tubulin-Different-Phenotype (%): 70.24% and 84.35%
  Total Cell Count: 149 and 159

## CN1CCN(c2nc3cc(C(F)(F)F)ccc3n3cccc23)CC1.O=C(O)/C=C\C(=O)O.O=C(O)/C=C\C(=O)O
[1]
  Population Apoptotic (%): 50% and 26%
  Population Fragmented Nuclei (%): 18% and 24%
  Population Healthy Nuclei (%): 71% and 46%
  Population Hoechst High Intensity Objects (%): 0% and 6%
  Population Membrane Permeable-Phenotype (%): 0% and 6%
  Population Mitochondria Different-Phenotype (%): 5% and 4%
  Population Mitotic Cells (%): 50% and 73%
  Population Normal (%): 99% and 93%
  Population Tubulin-Different-Phenotype (%): 27% and 47%
  Total Cell Count: 146 and 107
[2]
  Population Apoptotic (%): 40% and 60%
  Population Fragmented Nuclei (%): 29% and 35%
  Population Healthy Nuclei (%): 59% and 41%
  Population Hoechst High Intensity Objects (%): 2% and 4%
  Population Membrane Permeable-Phenotype (%): 0% and 4%
  Population Mitochondria Different-Phenotype (%): 25% and 38%
  Population Mitotic Cells (%): 59% and 40%
  Population Normal (%): 97% and 95%
  Population Pyknosed Nuclei (%): 10% and 22%
  Population Tubulin-Different-Phenotype (%): 69% and 85%
  Total Cell Count: 207 and 117
[3]
  Population Apoptotic (%): 66% and 40%
  Population Fragmented Nuclei (%): 16% and 35%
  Population Healthy Nuclei (%): 72% and 42%
  Population Hoechst High Intensity Objects (%): 1% and 6%
  Population Membrane Permeable-Phenotype (%): 0% and 7%
  Population Mitochondria Different-Phenotype (%): 2% and 7%
  Population Mitotic Cells (%): 33% and 59%
  Population Normal (%): 98% and 93%
  Population Pyknosed Nuclei (%): 10% and 22%
  Population Tubulin-Different-Phenotype (%): 23% and 43%
  Total Cell Count: 142 and 104
[4]
  Population Apoptotic (%): 77% and 63%
  Population Fragmented Nuclei (%): 24% and 37%
  Population Healthy Nuclei (%): 64% and 43%
  Population Hoechst High Intensity Objects (%): 6% and 1%
  Population Membrane Permeable-Phenotype (%): 0% and 6%
  Population Mitochondria Different-Phenotype (%): 32%
  Population Mitotic Cells (%): 22% and 36%
  Population Normal (%): 93% and 98%
  Population Pyknosed Nuclei (%): 10% and 19%
  Population Tubulin-Different-Phenotype (%): 75% and 86%
  Total Cell Count: 214 and 117
[5]
  Population Apoptotic (%): 44% and 42%
  Population Fragmented Nuclei (%): 25% and 37%
  Population Healthy Nuclei (%): 63% and 40%
  Population Hoechst High Intensity Objects (%): 2% and 3%
  Population Membrane Permeable-Phenotype (%): 1% and 0%
  Population Mitochondria Different-Phenotype (%): 2%
  Population Mitotic Cells (%): 55% and 57%
  Population Normal (%): 97% and 96%
  Population Pyknosed Nuclei (%): 11% and 21%
  Population Tubulin-Different-Phenotype (%): 22% and 57%
  Total Cell Count: 162 and 102
[6]
  Population Apoptotic (%): 77% and 63%
  Population Fragmented Nuclei (%): 22% and 33%
  Population Healthy Nuclei (%): 68% and 57%
  Population Hoechst High Intensity Objects (%): 7% and 5%
  Population Membrane Permeable-Phenotype (%): 0% and 1%
  Population Mitochondria Different-Phenotype (%): 28% and 23%
  Population Mitotic Cells (%): 22% and 36%
  Population Normal (%): 92% and 94%
  Population Pyknosed Nuclei (%): 9%
  Population Tubulin-Different-Phenotype (%): 77% and 85%
  Total Cell Count: 211 and 118

## COc1ccccc1N1CCN(CCCCNC(=O)c2ccc3ccccc3c2)CC1.Cl
[1]
  Population Apoptotic (%): 52% and 40%
  Population Fragmented Nuclei (%): 19% and 20%
  Population Healthy Nuclei (%): 68% and 63%
  Population Mitotic Cells (%): 47% and 59%
  Population Normal (%): 95% and 96%
  Population Tubulin-Different-Phenotype (%): 35% and 42%
  Total Cell Count: 194 and 148
[2]
  Population Apoptotic (%): 58% and 39%
  Population Fragmented Nuclei (%): 32% and 40%
  Population Healthy Nuclei (%): 52% and 34%
  Population Mitotic Cells (%): 41% and 60%
  Population Normal (%): 96% and 89%
  Population Tubulin-Different-Phenotype (%): 79% and 90%
  Total Cell Count: 194 and 144
[3]
  Population Apoptotic (%): 39% and 60%
  Population Fragmented Nuclei (%): 14% and 26%
  Population Healthy Nuclei (%): 73% and 60%
  Population Mitotic Cells (%): 60% and 40%
  Population Normal (%): 98% and 96%
  Population Tubulin-Different-Phenotype (%): 31% and 40%
  Total Cell Count: 193 and 156
[4]
  Population Apoptotic (%): 66% and 69%
  Population Fragmented Nuclei (%): 32% and 41%
  Population Healthy Nuclei (%): 56% and 41%
  Population Mitotic Cells (%): 33% and 30%
  Population Normal (%): 95% and 91%
  Population Tubulin-Different-Phenotype (%): 85% and 81%
  Total Cell Count: 206 and 154
[5]
  Population Apoptotic (%): 42% and 29%
  Population Fragmented Nuclei (%): 21% and 34%
  Population Healthy Nuclei (%): 70% and 54%
  Population Mitotic Cells (%): 57% and 70%
  Population Normal (%): 96% and 95%
  Population Tubulin-Different-Phenotype (%): 38% and 39%
  Total Cell Count: 199 and 167
[6]
  Population Apoptotic (%): 73% and 75%
  Population Fragmented Nuclei (%): 33% and 38%
  Population Healthy Nuclei (%): 57% and 56%
  Population Mitotic Cells (%): 26% and 25%
  Population Tubulin-Different-Phenotype (%): 89% and 82%
  Total Cell Count: 224 and 168
